For data set [1], the system named is Yersinia pseudotuberculosis YPIII. Briefly: Inhibition of T3S in Yersinia pseudotuberculosis YPIII expressing yopE-luxAB at 1.56 uM after 3 hrs by luciferase reporter gene assay. A digest of the protocol:
(§1)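 Strain YPIII pIB102 (yopE-luxAB) grown overnight at room temperature in BHI with 5 mM EGTA and 20 mM MgCl2 (calcium depletion), adjusted to OD600 0.088–0.095. Compound added from DMSO at 1.56–200 µM final (eight concentrations). Shaken 1 h at room temperature, then 2 h at 37 °C. Decanal added and light emission read immediately. Triplicates, repeated at least three times.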
Background: In a reporter assay the amount or activity of a reporter protein is the signal.

The test system is the same in data set [2]. As to the kind of experiment: Inhibition of T3S in Yersinia pseudotuberculosis YPIII expressing yopE-luxAB at 3.13 uM after 3 hrs by luciferase reporter gene assay. A digest of the protocol:
as §1

Data set [3] has the same test system. As to the kind of experiment: Inhibition of T3S in Yersinia pseudotuberculosis YPIII expressing yopE-luxAB at 6.25 uM after 3 hrs by luciferase reporter gene assay. A digest of the protocol:
as §1

The test system is the same in data set [4]. Briefly: Inhibition of T3S in Yersinia pseudotuberculosis YPIII expressing yopE-luxAB at 12.5 uM after 3 hrs by luciferase reporter gene assay. A digest of the protocol:
as §1

Data set [5] has the same test system. Briefly: Inhibition of T3S in Yersinia pseudotuberculosis YPIII expressing yopE-luxAB at 25 uM after 3 hrs by luciferase reporter gene assay. A digest of the protocol: as §1
Data set [6] has the same test system. Briefly: Inhibition of T3S in Yersinia pseudotuberculosis YPIII expressing yopE-luxAB at 50 uM after 3 hrs by luciferase reporter gene assay. A digest of the protocol: as §1
Data set [7] has the same test system. Briefly: Inhibition of T3S in Yersinia pseudotuberculosis YPIII expressing yopE-luxAB at 100 uM after 3 hrs by luciferase reporter gene assay. A digest of the protocol:
as §1

Data set [8] has the same test system. As to the kind of experiment: Inhibition of T3S in Yersinia pseudotuberculosis YPIII expressing yopE-luxAB at 200 uM after 3 hrs by luciferase reporter gene assay. A digest of the protocol: as §1
In data set [9] the test system is Yersinia pseudotuberculosis. Briefly: Antibacterial activity against Yersinia pseudotuberculosis expressing pIB102 at 50 uM after 23 hrs by broth dilution assay. The class given is functional, organism-based. A digest of the protocol:
(§2)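 Wild-type pIB102 grown overnight in LB at room temperature, diluted to OD600 = 0.1 in LB with 2.5 mM CaCl2. Compound added from DMSO stock to final 50 and 100 µM. Incubated at 37 °C with absorbance at 595 nm read over 23 h.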
On the technique in general: In broth dilution the organism is exposed to a series of concentrations in liquid medium.

The test system of data set [10] is Escherichia coli. Briefly: Antibacterial activity against Escherichia coli DH5[alpha] at 50 uM after 23 hrs by broth dilution assay. The class given is functional, organism-based. A digest of the protocol:
(§3)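 Overnight LB culture of E. coli DH5α grown at 37 °C, diluted to OD600 0.1 in LB with 2.5 mM CaCl2; compound added from DMSO stock to final 50 or 100 µM. Incubated at 37 °C with absorbance at 595 nm followed over 23 h.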

The test system of data set [11] is Yersinia pseudotuberculosis. Briefly: Antibacterial activity against Yersinia pseudotuberculosis expressing pIB102 at 100 uM after 23 hrs by broth dilution assay. The class given is functional, organism-based. A digest of the protocol: as §2
For data set [12], the system named is Escherichia coli. Briefly: Antibacterial activity against Escherichia coli DH5[alpha] at 100 uM after 23 hrs by broth dilution assay. The class given is functional, organism-based. A digest of the protocol: as §3
For a further data set, the system named is Chlamydia trachomatis. As to the kind of experiment: Antibacterial activity against Chlamydia trachomatis infected in human HeLa 229 cells after 35 hrs by fluorescence microscopy. The class given is functional. A digest of the protocol:
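HeLa 229 monolayers infected with C. trachomatis serovar L2, MOI 0.3; compounds diluted in RPMI 1640 with 10% FCS, 2 mM L-glutamine, 8 µg/mL gentamicin (DMSO final 1%) added 1 h post-infection at 50, 25, 12.5, 6.25, 3.13 µM. 35 h at 37 °C, 5% CO2; methanol fixation, immunostaining, fluorescence microscopy at 200×. MIC = lowest concentration with no intracellular inclusions; duplicates, ≥3 occasions.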

Data set [13] is described as follows: Cytotoxicity against human HeLa 229 cells assessed as cell viability at 50 uM after 28 hrs using resazurin staining by fluorescence microscopy. The class given is cell-based. The conditions noted are these: read-out: Activity. A digest of the protocol: (§4)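 HeLa 229 viability measured at 50 and 25 µM using resazurin added 4 h before read-out; cell-free wells with medium plus compound exclude chemical reduction of resazurin. Scored relative to DMSO control, plus microscopic scoring; non-toxic defined as at least 70% viability versus control. Triplicates, repeated at least three times.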
For orientation: Resazurin is reduced to fluorescent resorufin, in cell work by metabolically active cells.

A short description of data set [14]: Cytotoxicity against human HeLa 229 cells assessed as cell viability at 25 uM after 28 hrs using resazurin staining by fluorescence microscopy. The class given is cell-based. The conditions noted are these: read-out: Activity. A digest of the protocol: as §4

Converted amounts (≈) assume the structure as drawn. The source made the active and inactive calls.

The term inhibition denotes the change of the read-out against control, counted positive when it falls. As usually defined, the MIC is the lowest concentration that inhibits growth of the organism.

Turning to `COc1cccc(C(=O)N/N=C/c2cc(Br)ccc2O)c1`, the inhibition in [1] stood at 6%; in [2], 15%; in data set [3] it was 8%; in data set [4] it was 15%; in data set [5], 22%; in data set [6] it was 44%. In addition, the inhibition stood at 71% in [7] and 77% in [8]. Also, the outcome (in data set [9]; in the data set on Escherichia coli [10]; in data set [11]; in the data set with Escherichia coli [12]) was inactive. The lowest concentration to inhibit growth with Chlamydia trachomatis (MIC) was 25 µM (≈ 8.73 µg/mL). In data set [13], the viability at 28 h, 50 µM was 65%. Also, the viability at 28 h, 25 µM in data set [14] worked out at 73%.

`CC(C)(C)c1ccc(O)c(/C=N/NC(=O)Cc2ccccc2)c1`: the inhibition in data set [1] is 9%; in [2], 13%; in data set [3], 9%; in data set [4], 4%; in data set [5], 10%; in data set [6], 26%. Also, the inhibition in data set [7] came out at 20%; in data set [8], 25%. The outcome (in data set [9]; with Escherichia coli [10]; in [11]; in the data set with Escherichia coli [12]) was inactive. The MIC entry with Chlamydia trachomatis is “inactive”. In addition, in data set [13], the viability at 28 h, 50 µM was determined as 79%. Moreover, the viability at 28 h, 25 µM in data set [14] was determined as 83%.

Consider `O=C(Cc1ccccc1)N/N=C/c1cc(Br)ccc1O`, for which the inhibition in data set [1] turned out to be 15%; in data set [2], 4%; in data set [3] it was 10%; in data set [4], 7%; in data set [5] it was 15%; in data set [6] it was 26%. Besides, the inhibition was determined as 39% in [7] and 50% in [8]. Besides, the result (in [9]; in the data set with Escherichia coli [10]; in data set [11]; with Escherichia coli [12]) was inactive. The same molecule displayed an MIC against Chlamydia trachomatis of 50 µM (≈ 16.7 µg/mL). Moreover, the viability at 28 h, 50 µM in [13] worked out at 74%. Further, the viability at 28 h, 25 µM in [14] was 75%.

Take `COc1cc(Br)cc(/C=N/NC(=O)Cc2ccccc2)c1O`: the inhibition in data set [1] is 10%; in [2], 18%; in [3] it was 12%; in data set [4] it was 15%; in data set [5], 9%; in data set [6], 22%. The values for the inhibition in data set [7] and in [8] were 57% and 65%, respectively. Further, the result (in [9]; with Escherichia coli [10]; in data set [11]; in the data set with Escherichia coli [12]) was inactive. Besides, in the data set with Chlamydia trachomatis, the MIC result was “inactive”. Moreover, the viability at 28 h, 50 µM in data set [13] stood at 33%. In addition, the viability at 28 h, 25 µM in [14] was determined as 58%.

For the molecule `COc1ccc(Br)c(/C=N/NC(=O)CC#N)c1O`, the inhibition is -9% in data set [1]; 12% in data set [2]; 17% in data set [3]; 18% in data set [4]; 20% in data set [5]; 25% in [6]. The inhibition in [7] was 57%; in [8], 59%. The outcome (in data set [9]; in the data set on Escherichia coli [10]; in [11]; in the data set on Escherichia coli [12]) was inactive.

In the case of `O=C(N/N=C/c1cc(F)cc(Cl)c1O)c1cc(Cl)cc(Cl)c1`, the inhibition was -10% in data set [1]; 4% in data set [2]; 12% in [3]; 10% in [4]; 11% in [5]; 19% in [6]. In addition, the figures for the inhibition in [7] and in data set [8] were 24% and 13%, respectively. For the same molecule, the result (in data set [9]; in the data set with Escherichia coli [10]; in data set [11]; in the data set with Escherichia coli [12]) was inactive.

As for `O=C(N/N=C/c1cccc(F)c1O)c1cccc(C(F)(F)F)c1`, the inhibition in data set [1] was -10%; in data set [2], 3%; in [3], 5%; in data set [4], 14%; in [5] it was 30%; in data set [6], 32%. The figures for the inhibition in data set [7] and in [8] were 48% and 65%, respectively. The outcome (in [9]; in the data set on Escherichia coli [10]; in data set [11]; in the data set with Escherichia coli [12]) was inactive.

As for `COc1cc([N+](=O)[O-])cc(/C=N/NC(=O)CC#N)c1O`, the inhibition in data set [1] is -4%; in data set [2], 4%; in data set [3], 14%; in data set [4], 24%; in [5], 27%; in data set [6], 39%. Further, the inhibition was determined as 39% in data set [7] and 43% in data set [8]. For the same molecule, the result (in [9]; in the data set with Escherichia coli [10]; in data set [11]; with Escherichia coli [12]) was inactive.

For the molecule `O=C(N/N=C/c1c(O)cc(O)cc1O)c1sc2ccccc2c1Cl`, the inhibition turned out to be 2% in [1]; 10% in data set [2]; 21% in data set [3]; 33% in data set [4]; 44% in data set [5]; 70% in data set [6]. For the same molecule, the results for the inhibition in data set [7] and in data set [8] were 79% and 87%, respectively. Besides, the outcome (in data set [9]; in the data set with Escherichia coli [10]; in [11]; with Escherichia coli [12]) was inactive.

As for `COc1cccc(/C=N/NC(=O)c2ccccc2[N+](=O)[O-])c1O`, the inhibition in data set [1] is -5%; in data set [2], 19%; in data set [3], 14%; in [4], 12%; in [5], 19%; in data set [6] it was 32%. The values for the inhibition in [7] and in data set [8] were 68% and 94%, respectively. The outcome (in data set [9]; with Escherichia coli [10]; in [11]; in the data set on Escherichia coli [12]) was inactive.

Take `O=C(N/N=C/c1ccc(Cl)cc1O)c1ccc(Br)cc1`: the inhibition was -6% in data set [1]; 11% in data set [2]; 14% in data set [3]; 26% in data set [4]; 29% in [5]; 27% in [6]. The results for the inhibition in [7] and in data set [8] were 22% and 10%, respectively. Besides, the outcome (in [9]; in the data set with Escherichia coli [10]; in data set [11]; in the data set on Escherichia coli [12]) was inactive.

Regarding `CCN(CC)c1ccc(/C=N/NC(=O)c2cc(Cl)cc(Cl)c2)c(O)c1`, the inhibition in data set [1] was -6%; in [2], 19%; in data set [3], 22%; in data set [4], 29%; in [5], 34%; in data set [6], 43%. Further, the inhibition in [7] and in data set [8] was 46% throughout. The result (in data set [9]; in the data set on Escherichia coli [10]; in data set [11]; in the data set with Escherichia coli [12]) was inactive.

The values are drawn from ChEMBL document CHEMBL1156948, “Statistical molecular design of a focused salicylidene acylhydrazide library and multivariate QSAR of inhibition of type III secretion in the Gram-negative bacterium Yersinia” (Bioorg Med Chem, 2010).
